In data set [1] the target is Acetyl-CoA carboxylase (Rattus norvegicus, UniProt P11497+Q1HEC0). Put plainly: Inhibition of rat ACC1/2 assessed as malonyl-CoA synthesis. The class given is protein assay. Summed up: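 Rat liver cytosolic ACC is preincubated with compound or DMSO for 30 min at 37 °C in Tris acetate pH 7.5 buffer. The reaction uses the liver-ACC substrate mix: 2.12 mM ATP, 18.2 mM NaHCO3 and [14C]acetyl-CoA. Residual acetyl-CoA is removed as acetyl-carnitine on cation-exchange resin, and [14C]malonyl-CoA in the eluate is counted. IC50 is the mean of at least two experiments.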

Data set [2] concerns the target Acetyl-CoA carboxylase (Homo sapiens, UniProt Q13085+O00763). Description: Inhibition of human ACC1/2 assessed as [14C]malonyl-CoA synthesis. The class given is protein assay. The gist of the method:
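Enzyme source: human liver cytosol, ammonium sulfate precipitated (30%) and anion-exchange purified in MOPS pH 7.5 buffer. It is preincubated with compound or DMSO for 30 min at 37 °C in Tris acetate pH 7.5 buffer. Substrates are 2.12 mM ATP, 18.2 mM NaHCO3 and [14C]acetyl-CoA. Unreacted acetyl-CoA is converted to acetyl-carnitine and retained on cation-exchange resin, and eluted [14C]malonyl-CoA is counted. IC50 is the mean of at least two experiments.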

A further data set deals with HepG2. Description: Inhibition of fatty acid synthesis in human HepG2 cells assessed as [14C]acetate incorporation after 2 hrs by liquid scintillation counter. The class given is functional, cell-based. The following applies: HepG2, 2 h. The gist of the method:
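HepG2 cells are plated at 3 × 10^5/well and grown 48 h in DMEM/10% FBS. They are serum-starved 1 h in DMEM with 1.5% BSA, with or without compound. Radiolabelled acetate is added for 2 h. Cells are washed, then saponified with KOH for 2 h at 70 °C. After hexane washes and acidification to pH <2, fatty acids are extracted into hexane.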

Data set [3] in a line: Metabolic stability in human liver microsomes assessed as compound recovery after 15 mins by LC-MS/MS. The format is ADME, Microsome. The conditions noted are these: read-out: Stability. Summed up: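 Compound is incubated at 37 °C with 1 mg/mL human liver microsomes in phosphate buffer with an NADPH-generating system (glucose-6-phosphate, NADP, G6P dehydrogenase) plus MgCl2 and KCl. Levels at 0 and 15 min are measured by LC–MS/MS, and percent remaining is taken from their ratio.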

The nature of data set [4]: Chemical stability of the compound in simulated gastric media assessed as compound recovery at pH 1.2 after 3 hrs by HPLC method. The class given is physicochemical. The following applies: read-out: Stability. Summed up: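 Acid stability: compound is held in aqueous solution at pH 1.2 for 3 h at 37 °C. Parent remaining is quantified by HPLC.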

Regarding `CC(=O)N1CCC(C(=O)N2CCC(N3CCN(C(=O)c4cc(-c5ccc(C)cc5)nc(-c5ccc(C)cc5)c4)CC3)CC2)CC1`, the IC50 (usually the midpoint of a concentration-inhibition curve) at Acetyl-CoA carboxylase [1] is 70 nM.

In the case of `CC(=O)N1CCC(C(=O)N2CCC(N3CCN(C(=O)c4cc(-c5ccc(C)cc5)nc(-c5ccc6[nH]c(C)c(C)c6c5)c4)CC3)CC2)CC1`, the results for the IC50 on Acetyl-CoA carboxylase [2] and with HepG2 were 33 nM and 294 nM, respectively.

For the compound `CCNC(=O)Nc1sc2ccccc2c1C(=O)N1CCN(C2CCN(C(C)=O)CC2)CC1`, the IC50 on Acetyl-CoA carboxylase [2] is 1864 nM.

For `CCNC(=O)Nc1sc2ccccc2c1C(=O)N1CCN(C2CCN(C(=O)CC)CC2)CC1`, the IC50 at Acetyl-CoA carboxylase [2] was found to be 597 nM.

In the case of `CCCC(=O)N1CCC(N2CCN(C(=O)c3c(NC(=O)NCC)sc4ccccc34)CC2)CC1`, the IC50 on Acetyl-CoA carboxylase [2] came out at 242 nM.

On to `CCCCC(=O)N1CCC(N2CCN(C(=O)c3c(NC(=O)NCC)sc4ccccc34)CC2)CC1`, for which the IC50 at Acetyl-CoA carboxylase [2] came to 207 nM.

Regarding `CCNC(=O)Nc1sc2ccccc2c1C(=O)N1CCN(C2CCN(C(=O)CC(C)C)CC2)CC1`, the IC50 at Acetyl-CoA carboxylase [2] is listed as 144 nM.

`CCNC(=O)Nc1sc2ccccc2c1C(=O)N1CCN(C2CCN(C(=O)C(C)C)CC2)CC1`: the IC50 at Acetyl-CoA carboxylase [2] amounted to 131 nM.

As to `CCNC(=O)Nc1sc2ccccc2c1C(=O)N1CCN(C2CCN(C(=O)C3CCCCC3)CC2)CC1`, the IC50 was determined as 81 nM on Acetyl-CoA carboxylase [2] and 146 nM with HepG2.

`CCNC(=O)Nc1sc2ccccc2c1C(=O)N1CCN(C2CCN(C(=O)C(C)(C)C)CC2)CC1`: the IC50 stood at 109 nM at Acetyl-CoA carboxylase [2] and 450 nM with HepG2.

On to `CCNC(=O)Nc1sc2ccccc2c1C(=O)N1CCN(C2CCN(C(=O)OC)CC2)CC1`, for which the IC50 on Acetyl-CoA carboxylase [2] came out at 175 nM.

As to `CCNC(=O)Nc1sc2ccccc2c1C(=O)N1CCN(C2CCN(C(=O)OCC)CC2)CC1`, the IC50 at Acetyl-CoA carboxylase [2] was found to be 55 nM; in the data set on HepG2, 228 nM.

With `CCNC(=O)Nc1sc2ccccc2c1C(=O)N1CCN(C2CCN(C(=O)OC(C)C)CC2)CC1`, the IC50 was 28 nM on Acetyl-CoA carboxylase [2] and 208 nM in the data set with HepG2. Also, the remaining at 0.25 h in data set [3] turned out to be 3%.

In the case of `CCNC(=O)Nc1sc2ccccc2c1C(=O)N1CCN(C2CCN(C(=O)OC3CCCC3)CC2)CC1`, the half-inhibitory concentration (IC50) on Acetyl-CoA carboxylase [2] amounted to 52 nM; with HepG2 it was 512 nM.

`CCNC(=O)Nc1sc2ccccc2c1C(=O)N1CCN(C2CCN(C(=O)OC3CCCCC3)CC2)CC1`: the results for the IC50 at Acetyl-CoA carboxylase [2] and in the data set on HepG2 were 76 nM and 635 nM, respectively.

Turning to `CCNC(=O)Nc1sc2ccccc2c1C(=O)N1CCN(C2CCN(C(=O)OC(C)(C)C)CC2)CC1`, the figures for the IC50 at Acetyl-CoA carboxylase [2] and in the data set on HepG2 were 24 nM and 79 nM, respectively. The remaining at 3 h in data set [4] was 23%.

With `CCNC(=O)Nc1sc2ccccc2c1C(=O)N1CCN(C2CCN(C(=O)NC(C)(C)C)CC2)CC1`, the IC50 was 119 nM at Acetyl-CoA carboxylase [2] and 775 nM in the data set with HepG2.

Take `CCNC(=O)Nc1sc2ccccc2c1C(=O)N1CCN(C2CCN(C(=O)OC(C)(C)CF)CC2)CC1`: the values for the IC50 on Acetyl-CoA carboxylase [2] and in the data set on HepG2 were 17 nM and 61 nM, respectively. Besides, in data set [4], the remaining at 3 h was 98%. Further, the remaining at 0.25 h in data set [3] worked out at 3%.

`CCNC(=O)Nc1sc2ccccc2c1C(=O)N1CCN(C2CCN(C(=O)OC(C)(C)C(F)(F)F)CC2)CC1`: the IC50 on Acetyl-CoA carboxylase [2] amounted to 31 nM; in the data set on HepG2, 81 nM. The remaining at 3 h in data set [4] was 100%. Besides, the remaining at 0.25 h in data set [3] was 5%.

Consider `CCNC(=O)Nc1sc2ccc(C)cc2c1C(=O)N1CCN(C2CCN(C(=O)OC(C)C)CC2)CC1`, for which the half-inhibitory concentration (IC50) on Acetyl-CoA carboxylase [2] was 32 nM; in the data set with HepG2, 254 nM. Moreover, the remaining at 0.25 h in data set [3] came out at 3%.

Consider `CCNC(=O)Nc1sc2cc(C)ccc2c1C(=O)N1CCN(C2CCN(C(=O)OC(C)C)CC2)CC1`, for which the IC50 stood at 60 nM on Acetyl-CoA carboxylase [2] and 628 nM in the data set on HepG2. In addition, in data set [3], the remaining at 0.25 h came to 77%.

For the compound `CCNC(=O)Nc1sc2cc(C)ccc2c1C(=O)N1CCN(C2CCN(C(=O)OC(C)(C)CF)CC2)CC1`, the figures for the IC50 at Acetyl-CoA carboxylase [2] and in the data set on HepG2 were 32 nM and 73 nM, respectively. In data set [3], the remaining at 0.25 h was determined as 84%.

Turning to `CCNC(=O)Nc1sc2cc(C(F)(F)F)ccc2c1C(=O)N1CCN(C2CCN(C(=O)OC(C)(C)C(F)(F)F)CC2)CC1`, the IC50 at Acetyl-CoA carboxylase [2] is on record as 98 nM. Moreover, the remaining at 0.25 h in data set [3] came out at 7%.

`CCNC(=O)Nc1sc2cc(F)ccc2c1C(=O)N1CCN(C2CCN(C(=O)OC(C)(C)C(F)(F)F)CC2)CC1`: the IC50 at Acetyl-CoA carboxylase [2] was 62 nM. In data set [3], the remaining at 0.25 h was determined as 17%.

As to `CCNC(=O)Nc1sc2cc(Cl)ccc2c1C(=O)N1CCN(C2CCN(C(=O)OC(C)(C)C(F)(F)F)CC2)CC1`, the IC50 on Acetyl-CoA carboxylase [2] was 38 nM. Besides, the remaining at 0.25 h in data set [3] came to 51%.

Take `CCNC(=O)Nc1sc2cc(OC)ccc2c1C(=O)N1CCN(C2CCN(C(=O)OC(C)(C)C(F)(F)F)CC2)CC1`: the IC50 on Acetyl-CoA carboxylase [2] worked out at 27 nM; in the data set on HepG2, 67 nM. Besides, in data set [3], the remaining at 0.25 h came to 29%.

Take `CCNC(=O)Nc1sc2cccnc2c1C(=O)N1CCN(C2CCN(C(=O)OC(C)(C)C(F)(F)F)CC2)CC1`: the values for the IC50 on Acetyl-CoA carboxylase [2] and in the data set with HepG2 were 12 nM and 49 nM, respectively. Moreover, the remaining at 0.25 h in data set [3] was 13%.

Consider `CCNC(=O)Nc1sc2ccncc2c1C(=O)N1CCN(C2CCN(C(=O)OC(C)(C)C(F)(F)F)CC2)CC1`, for which, on Acetyl-CoA carboxylase [2], the IC50 is reported as 117 nM.

In the case of `CCNC(=O)Nc1sc2cnccc2c1C(=O)N1CCN(C2CCN(C(=O)OC(C)(C)C(F)(F)F)CC2)CC1`, the results for the IC50 at Acetyl-CoA carboxylase [2] and with HepG2 were 41 nM and 152 nM, respectively. Moreover, the remaining at 0.25 h in data set [3] is 67%.

For the compound `CCNC(=O)Nc1sc2ncccc2c1C(=O)N1CCN(C2CCN(C(=O)OC(C)(C)C(F)(F)F)CC2)CC1`, the IC50 amounted to 45 nM on Acetyl-CoA carboxylase [2] and 67 nM with HepG2. For the same compound, the remaining at 0.25 h in data set [3] was found to be 3%.

For `CCNC(=O)Nc1sc2ccccc2c1C(=O)N1CCN(C2CCN(C(=O)C3CCN(C(C)=O)CC3)CC2)CC1.O=C(O)/C=C\C(=O)O`, the IC50 on Acetyl-CoA carboxylase [2] is on record as 74 nM.

Consider `CCNC(=O)Nc1sc2ccccc2c1C(=O)N1CCN(C2CCN(C(=O)C3CCCC3)CC2)CC1.O=C(O)/C=C\C(=O)O`, for which the half-inhibitory concentration (IC50) on Acetyl-CoA carboxylase [2] was 49 nM; with HepG2 it was 309 nM.
